Screens as filed in PubChem.
The list is not random: actives were taken first. Their share in the collection is about 3%.
V-ATPase pHluor – regulators of yeast V-ATPase proton transport. 350,000 compounds, 0.37% hits. response, % at 10 µM. S. cerevisiae, pHLuorin cytosolic pH fluorescence; in the data active = response mostly above about 7.3%, no sharp cut-off; inactive = mostly below about 5.4%; note: actives read high
HIF activator – HIF pathway transcriptional activation | U2OS HRE-luciferase reporter, luminescence; normalized: DMSO 0%, desferrioxamine 100% | activation, % at 7.5 µM (by protocol) | 300,000 compounds, 0.32% hits | AID 1910;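 active = mean activation of at least 10% of the iron chelator positive control signal, with at least half of replicates also reaching 10%; inconclusive = mean and replicate majority disagree about reaching 10%; inactive = mean and most replicates under 10%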
AI-2 QS modul – Vibrio harveyi AI-2 quorum sensing modulation. activity change, % at 7.5 µM. AID 2094. Vibrio harveyi JMH597 AI-2 luminescence/OD600 ratio, 9 h; hits give low values; strain lacks LuxN and CqsS sensors; 0 = neutral-control median. 300,000 compounds, 0.4% hits; in the data active = activity change below about -75%, passing the limit was not always enough; inconclusive = no clear call, values can overlap the other calls;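 note: luminescence divided by OD600 gain over 9 h not by final OD600 alone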
CendR NRP1 mod – alters CendR peptide binding to human NRP-1 | O14786 | FAM-RPARPAR peptide binding to NRP-1, fluorescence polarization | inhibition, % at 25 µM | 360,000 compounds, 0.85% hits | AID 602438;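 active = inhibition or corrected inhibition above about 18%, plus a signal ratio from 0.5 to 1.5, limit read from the data, passing the limit was not always enough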
Target sequence (O14786 whole entry, looked up): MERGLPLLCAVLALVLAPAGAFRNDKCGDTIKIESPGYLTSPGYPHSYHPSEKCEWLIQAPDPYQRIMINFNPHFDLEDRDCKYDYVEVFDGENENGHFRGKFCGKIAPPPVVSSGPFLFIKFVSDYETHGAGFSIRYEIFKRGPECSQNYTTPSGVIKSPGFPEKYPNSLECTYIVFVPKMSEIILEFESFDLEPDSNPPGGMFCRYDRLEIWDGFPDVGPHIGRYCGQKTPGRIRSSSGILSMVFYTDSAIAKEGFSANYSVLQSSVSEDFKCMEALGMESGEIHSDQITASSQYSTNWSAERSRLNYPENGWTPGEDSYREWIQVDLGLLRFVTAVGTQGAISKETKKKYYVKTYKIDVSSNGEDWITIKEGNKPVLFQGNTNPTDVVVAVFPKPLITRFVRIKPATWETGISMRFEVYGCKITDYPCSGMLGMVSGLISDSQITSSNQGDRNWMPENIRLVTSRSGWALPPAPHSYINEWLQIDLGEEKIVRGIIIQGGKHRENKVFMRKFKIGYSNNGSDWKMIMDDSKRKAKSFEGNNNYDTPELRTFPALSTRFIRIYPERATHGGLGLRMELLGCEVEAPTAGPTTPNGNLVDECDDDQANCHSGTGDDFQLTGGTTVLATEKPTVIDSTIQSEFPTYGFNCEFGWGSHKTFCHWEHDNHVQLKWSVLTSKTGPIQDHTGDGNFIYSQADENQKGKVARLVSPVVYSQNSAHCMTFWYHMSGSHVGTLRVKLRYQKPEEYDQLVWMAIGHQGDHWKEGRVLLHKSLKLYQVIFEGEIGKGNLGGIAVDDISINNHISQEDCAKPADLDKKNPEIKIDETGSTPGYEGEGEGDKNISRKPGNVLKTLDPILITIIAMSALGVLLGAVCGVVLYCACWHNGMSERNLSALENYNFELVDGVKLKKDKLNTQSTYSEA
CR mimetic SO – lowers age-related superoxide in aged yeast cells; S. cerevisiae aged cells, superoxide DHE fluorescence; hits give low values; superoxide response (% of plate mean), % at 10 µM; 330,000 compounds, 0.18% hits; AID 2690;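 active = superoxide response under a set limit, about three screen SD below normal, cut at about 65% in these data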;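 note: yeast aged for seven days with compound at 30 °C before DHE staining; 100% = average MFI of all compound-treated wells on the plate with controls excluded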
T cruzi inh – blocks replication of Trypanosoma cruzi; 300,000 compounds, 1.4% hits; AID 1885; T. cruzi beta-gal in NIH3T3, luminescence, 90 h; inhibition, % (concentration not given with the values);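 active = mean inhibition across valid replicates above about 55%, limit read from the data; inconclusive = mean below that limit but half or more replicates reach it; inactive = mean below it, under half of replicates reach it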;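 note: signal also drops with host cell toxicity which is not excluded here; 0% = plate median of DMSO wells and 100% = zero luminescence signal; higher percent means less beta-gal luminescence so fewer parasites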
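Test system: β-gal T. cruzi (Tulahuen C4) inside NIH/3T3 cells / Quantity: 5,000 cells/well / Measured by: luminescence from GalScreen with 0.05% NP40, read after 60 min / Medium: DMEM plus 2% FBS / Measure: parasite load inhibition, % / Reagent: Tulahuen C4 trypomastigotes, 5000/well / Schedule: co-culture of at least 90 h after 3 h attachment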
Numbers without * were called inactive; ? = inconclusive; / = no result shown.

SMILES	V-ATPase pHluor	HIF activator	AI-2 QS modul	CendR NRP1 mod	CR mimetic SO	T cruzi inh
CCOC(=O)c1cc(NC(=O)c2ccco2)ccc1N1CCOCC1	4	/	1	-2	108	/
COc1cccc(CN(C)S(=O)(=O)c2ccc3c(c2)OCCO3)c1	-1	/	/	19*	/	/
C#CCSc1nnc(-c2ccccc2)c(=O)[nH]1	1	2	32	-2	164	-1
CCCCCn1c(=O)c(Cc2ccccc2)c(O)c2ccccc21	6	0	16	0	132	16
OC(CN1CCN(Cc2ccccc2)CC1)c1ccc(Br)cc1 (stereo unspecified)	-3	-1	11	8	98	57*
COc1ccc(C(NC(C)=O)c2cc(Cl)c3cccnc3c2O)cc1 (stereo unspecified)	3	8	-41	2	93	63*
CC(N)c1csc(NC(=O)Nc2cccc(C(F)(F)F)c2)n1 (stereo unspecified)	/	/	/	-16	/	/
CC1=C(C(=O)N2CCOCC2)CC(CC(=O)NCc2ccco2)C(=O)N1Cc1ccccc1 (stereo unspecified)	-1	/	/	-4	/	/
CCc1c(C)nc(SCC(=O)N2CCN(c3ccccc3OC)CC2)[nH]c1=O	-2	-1	12	-1	95	15
COc1cc(CN(CC2CCCO2)C(=O)c2ccco2)cc(OC)c1OC (stereo unspecified)	3	-1	14	16	100	-1
Cc1c(Br)c([N+](=O)[O-])nn1C(C)C(=O)NCc1cccs1 (stereo unspecified)	2	0	14	3	92	18
Cc1ccc(-c2cc(C(F)F)n3ncc(C(=O)N4CCN(c5ccccn5)CC4)c3n2)cc1	4	0	21	-8	108	60*
COc1ccc(-c2cn3nc(SCC(=O)NCC4CCCO4)ccc3n2)cc1 (stereo unspecified)	3	19*	4	4	106	0
CCOC(=O)C1CCN(c2ncnc3c2c(-c2ccccc2)cn3-c2ccccc2)CC1	4	-1	11	-7	106	59*
CCOCCOC(=O)C1=C(C)N(C)C(=O)NC1c1cc(Cl)c(O)c(OC)c1 (stereo unspecified)	2	0	16	-10	93	2
CCC(=O)NC(c1cc(Cl)c2cccnc2c1O)C1CC1 (stereo unspecified)	-3	/	/	-1	83	/
COc1ccccc1NC(=O)NCc1nc(-c2ccc(C(F)(F)F)cc2)no1	-9	-1	1	14	108	17
Cc1nc2nc(C)c(CCC(=O)N3CCN(c4ccccn4)CC3)c(C)n2n1	-3	0	9	-8	91	-6
Cc1ccc2nc(NNC(=O)c3ccc(S(=O)(=O)N4CCc5ccccc5C4)cc3)sc2c1	-2	99*	22	7	120	71*
COc1ccc(OC)c2sc(N(CCCN(C)C)C(=O)c3ccc(S(=O)(=O)N4CCc5ccccc5C4)cc3)nc12	/	-8	3	/	98	60*
CCN(CC)C1=CC2=CC(=C(C#N)C#N)CCC2CC1 (stereo unspecified)	219*	0	19	134	134	23
Cc1cc(NCCN2CCOCC2)c2ccc3ccccc3c2n1	-5	1	-3	17	82	65*
C[C@@H]1CC[C@@]2(O[C@@H](CCO)C[C@H](O)[C@H]2O)O1	0	0	16	0	95	-12
Cc1cccc(NC(=S)/N=C(\N)Nc2nc(C)c3cc(C)ccc3n2)c1	6	1	12	0	108	31
CC(=O)c1cccc(Nc2cc(C)nc3c(C)cc(C)cc23)c1	0	-5	-10	-10	91	56*
SMILES	V-ATPase pHluor	HIF activator	AI-2 QS modul	CendR NRP1 mod	CR mimetic SO	T cruzi inh
COc1ccc(C)cc1S(=O)(=O)Nc1cc2c3c(c1)C(C)C(=O)N3CCC2 (stereo unspecified)	-2	-2	5	23*	97	1
O=C(Nc1ccccc1C(=O)Nc1nnc(C(F)(F)F)s1)c1ccccc1	1	0	20	1	110	59*
Cc1cc(O)c(NC(=O)c2ccc(Br)o2)cc1C	14*	5	13	-3	94	-7
COc1ccc(C2/C=C\CN(C(=O)C3CCCCC3)CC(=O)N2Cc2ccc(F)cc2)cc1 (stereo unspecified)	-1	0	24	34*	/	8
Cc1ccc2nc(N/C(N)=N/S(=O)(=O)c3ccc([N+](=O)[O-])cc3)nc(C)c2c1	-1	0	3	1	108	58*
COc1cc([N+](=O)[O-])c(N2CCOCC2)c([N+](=O)[O-])c1OC	-3	0	16	8	115	75*
Nc1cc(=O)[nH]c(SCC(=O)Nc2cccnc2Cl)n1	4	-4	17	12	99	-10
O=C1C=CC(=O)c2c(O)c(CO)c(CO)c(O)c21	-4	/	/	59*	/	/
COC(=O)c1ccc2c(c1)c(-c1ccccc1)c(-c1ccccc1)n2C	-2	/	/	32*	109	/
O=C(CNC(=O)c1ccccc1)NCCCSc1ccccc1	-3	/	/	27*	112	/
O=C(OCCN1C(=O)c2cccc3c(N4CCOCC4)ccc(c23)C1=O)c1ccc(Cl)cc1	-4	12*	17	124	109	-22
COc1ccc(NC(=O)Cn2nnc(C(N)=O)c2N)c(OC)c1	-2	-60	17	33*	93	0
Cc1cccc(CN2CCN(CCCc3ccccc3)CC2)c1	/	0	27	/	77	63*
COc1cc(NC(=O)CN2C(=O)NC3(CCOc4ccccc43)C2=O)cc(OC)c1 (stereo unspecified)	-1	/	/	-11	124	/
COC(C[C@H]1O[C@@H]1C(=O)COCc1ccccc1)OC	/	1	14	/	/	-4
Cn1nnnc1NCc1c(F)cccc1Cl	1	-1	-1	15	82	-5
CCCCC(O)(CCCC)C(=O)NN(C(=O)OC)c1ccccc1	-5	0	28	31*	106	7
CCc1ccc(OCCNC(=O)c2ccccc2SCc2ccc(F)cc2)cc1	7	0	4	8	93	57*
Cn1nc(C(=O)N2CCN(c3cccc(Cl)c3)CC2)c2c1-c1ccccc1S(=O)(=O)C2	1	0	13	-5	91	5
COc1ccc(Cn2nnnc2C(c2cc3cccc(C)c3[nH]c2=O)N2CCOCC2)cc1 (stereo unspecified)	0	0	37	4	91	-9
Cc1ccc(/C=N/Nc2cn[nH]c(=O)n2)o1	-2	0	1	12	93	-21
COc1cccc(NC(=S)NNC(=O)Cn2nc([N+](=O)[O-])cc2C)c1	1	0	18	30*	97	15
